The source made the active and inactive calls. No cut-off for these calls is given here.
Columns and labels:
HL-60 [1] = assay: Cell cycle distribution in human HL60 cells assessed as cell cycle accumulation at sub-G1 phase at 19.9 uM after 6 hrs by flow cytometry; assay type: functional
Procedure, shortened: (§1)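 HL-60 cells exposed for 6, 12 or 24 h, then washed twice in PBS and fixed in 70% ethanol (30 min, 4°C). After a PBS rinse they were stained in the dark with 50 μg/mL propidium iodide plus 50 μg/mL RNase A (30 min, 37°C). DNA content was read by flow cytometry, and the sub-G1 hypodiploid fraction was taken from the DNA histograms.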

HL-60 [2] = assay: Cell cycle distribution in human HL60 cells assessed as cell cycle accumulation at sub-G1 phase at 19.9 uM after 24 hrs by flow cytometry; assay type: functional; procedure, shortened: as §1
SK-OV-3 = assay: Cytotoxicity against human SKOV3 cells by MTT assay; assay type: functional, cell-based
Procedure, shortened: (§2)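 Cytotoxicity was read by MTT assay on human tumour lines: A549 lung, HT-29 colon, MCF-7 breast, SK-OV-3 ovary, and HL-60 and U937 leukaemia. Results are given as IC50 (μM), with values below 100 μM counted as active. A positive control was included.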

HL-60 [3] = assay: Induction of apoptosis in human HL60 cells assessed as increase in number of apoptotic body with condensed and fragmented nuclei at 19.9 uM after 6 to 24 hrs by H33342 staining method; assay type: functional, cell-based
Procedure, shortened: (§3)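 HL-60 cells at 3×10^5 cells/mL were exposed for 6, 12 and 24 h, washed twice with PBS and stained with 1 mg/mL Hoechst 33342 (30 min, 37°C). Apoptotic bodies, seen as condensed and fragmented nuclei, were scored by fluorescence microscopy at ×400.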

A549 = assay: Cytotoxicity against human A549 cells by MTT assay; assay type: functional, cell-based; procedure, shortened: as §2
HL-60 [4] = assay: Cytotoxicity against human HL60 cells by MTT assay; assay type: functional, cell-based; procedure, shortened: as §2
MCF7 = assay: Cytotoxicity against human MCF7 cells by MTT assay; assay type: functional, cell-based; procedure, shortened: as §2
HT-29 = assay: Cytotoxicity against human HT-29 cells by MTT assay; assay type: functional, cell-based; procedure, shortened: as §2
HL-60 [5] = assay: Cell cycle distribution in human HL60 cells assessed as cell cycle accumulation at sub-G1 phase at 19.9 uM after 12 hrs by flow cytometry; assay type: functional; procedure, shortened: as §1
U-937 = assay: Cytotoxicity against human U937 cells by MTT assay; assay type: functional, cell-based; procedure, shortened: as §2
HL-60 [6] = assay: Cell cycle distribution in human HL60 cells assessed as cell cycle accumulation at sub-G1 phase at 21.3 uM after 12 hrs by flow cytometry; assay type: functional; procedure, shortened: as §1
HL-60 [7] = assay: Cell cycle distribution in human HL60 cells assessed as cell cycle accumulation at sub-G1 phase at 21.3 uM after 24 hrs by flow cytometry; assay type: functional; procedure, shortened: as §1
HL-60 [8] = assay: Cell cycle distribution in human HL60 cells assessed as cell cycle accumulation at sub-G1 phase at 21.3 uM after 6 hrs by flow cytometry; assay type: functional; procedure, shortened: as §1
HL-60 [9] = assay: Induction of apoptosis in human HL60 cells assessed as increase in number of apoptotic body with condensed and fragmented nuclei at 21.3 uM after 6 to 24 hrs by H33342 staining method; assay type: functional, cell-based; procedure, shortened: as §3
HL-60 [10] = assay: Cell cycle distribution in human HL60 cells assessed as cell cycle accumulation at sub-G1 phase at 21.5 uM after 6 hrs by flow cytometry; assay type: functional; procedure, shortened: as §1
HL-60 [11] = assay: Induction of apoptosis in human HL60 cells assessed as increase in number of apoptotic body with condensed and fragmented nuclei at 21.5 uM after 6 to 24 hrs by H33342 staining method; assay type: functional, cell-based; procedure, shortened: as §3
HL-60 [12] = assay: Cell cycle distribution in human HL60 cells assessed as cell cycle accumulation at sub-G1 phase at 21.5 uM after 24 hrs by flow cytometry; assay type: functional; procedure, shortened: as §1
HL-60 [13] = assay: Cell cycle distribution in human HL60 cells assessed as cell cycle accumulation at sub-G1 phase at 21.5 uM after 12 hrs by flow cytometry; assay type: functional; procedure, shortened: as §1

Row | SMILES | Activity (HL-60 [1]) | Activity (HL-60 [2]) | IC50 (SK-OV-3) | Activity (HL-60 [3]) | IC50 (A549) | IC50 (HL-60 [4]) | IC50 (MCF7) | IC50 (HT-29) | Activity (HL-60 [5]) | IC50 (U-937) | Activity (HL-60 [6]) | Activity (HL-60 [7]) | Activity (HL-60 [8]) | Activity (HL-60 [9]) | Activity (HL-60 [10]) | Activity (HL-60 [11]) | Activity (HL-60 [12]) | Activity (HL-60 [13])
1 | C[C@H](CC[C@@H](C)[C@H]1CC[C@H]2[C@@H]3CC(=O)C4=CC(=O)CC[C@]4(C)[C@H]3CC[C@]12C)[C@@H]1C[C@H]1C | 11.19% | 48.83% | 16.2 µM | Active | 8.4 µM | 19.9 µM | 17.8 µM | 48.2 µM | 21.85% | 22.1 µM |  |  |  |  |  |  |  | 
2 | CC(CCC(C)C1CCC2C3CC4OC45CC(O)CCC5(C)C3CCC12C)C1CC1C (stereo unspecified) |  |  | 22.6 µM |  | 9.8 µM | 21.3 µM | 19.4 µM | 69.9 µM |  | 19.9 µM | 24.92% | 51.33% | 11.8% | Active |  |  |  | 
3 | C[C@H](CC[C@@H](C)[C@H]1CC[C@H]2[C@@H]3CC=C4C[C@@H](O)CC[C@]4(C)[C@H]3CC[C@]12C)[C@@H]1C[C@H]1C [PETROSTEROL] |  |  | 19.8 µM |  | 11.5 µM | 21.5 µM | 16.4 µM | 46.5 µM |  | 18.7 µM |  |  |  |  | 12.61% | Active | 52.58% | 27.4%
4 | O=C1c2c(O)ccc(O)c2C(=O)c2c(NCCNCCO)ccc(NCCNCCO)c21 [MITOXANTRONE] |  |  | 9.8 µM |  | 8 µM | 6.3 µM | 7.1 µM | 8.7 µM |  | 6.2 µM |  |  |  |  |  |  |  | 

Reference: ChEMBL document CHEMBL1153479, “C29 sterols with a cyclopropane ring at C-25 and 26 from the Vietnamese marine sponge Ianthella sp. and their anticancer properties” (Bioorg Med Chem Lett, 2009)
